Results from ChEMBL document CHEMBL4196108, “5-Aroylindoles Act as Selective Histone Deacetylase 6 Inhibitors Ameliorating Alzheimer's Disease Phenotypes” (J Med Chem, 2018).
Calls of active or inactive are those of the source. The calls are words filed in the database; no cut-off is given here.

Experiments:
[1] = target: T1, Protein deacetylase HDAC6 (Mus musculus) (UniProt Q9Z2V5); assay: Inhibition of HDAC6 in mouse Neuro-2a cells transfected with pCAX FLAG APP and pRK5-EGFP-Tau P301L plasmids assessed as inhibition of Tau P301L mutant phosphorylation at Ser404 residue at 1 uM after 24 hrs by Western blot analysis; assay type: cell-based
T1 sequence (whole entry): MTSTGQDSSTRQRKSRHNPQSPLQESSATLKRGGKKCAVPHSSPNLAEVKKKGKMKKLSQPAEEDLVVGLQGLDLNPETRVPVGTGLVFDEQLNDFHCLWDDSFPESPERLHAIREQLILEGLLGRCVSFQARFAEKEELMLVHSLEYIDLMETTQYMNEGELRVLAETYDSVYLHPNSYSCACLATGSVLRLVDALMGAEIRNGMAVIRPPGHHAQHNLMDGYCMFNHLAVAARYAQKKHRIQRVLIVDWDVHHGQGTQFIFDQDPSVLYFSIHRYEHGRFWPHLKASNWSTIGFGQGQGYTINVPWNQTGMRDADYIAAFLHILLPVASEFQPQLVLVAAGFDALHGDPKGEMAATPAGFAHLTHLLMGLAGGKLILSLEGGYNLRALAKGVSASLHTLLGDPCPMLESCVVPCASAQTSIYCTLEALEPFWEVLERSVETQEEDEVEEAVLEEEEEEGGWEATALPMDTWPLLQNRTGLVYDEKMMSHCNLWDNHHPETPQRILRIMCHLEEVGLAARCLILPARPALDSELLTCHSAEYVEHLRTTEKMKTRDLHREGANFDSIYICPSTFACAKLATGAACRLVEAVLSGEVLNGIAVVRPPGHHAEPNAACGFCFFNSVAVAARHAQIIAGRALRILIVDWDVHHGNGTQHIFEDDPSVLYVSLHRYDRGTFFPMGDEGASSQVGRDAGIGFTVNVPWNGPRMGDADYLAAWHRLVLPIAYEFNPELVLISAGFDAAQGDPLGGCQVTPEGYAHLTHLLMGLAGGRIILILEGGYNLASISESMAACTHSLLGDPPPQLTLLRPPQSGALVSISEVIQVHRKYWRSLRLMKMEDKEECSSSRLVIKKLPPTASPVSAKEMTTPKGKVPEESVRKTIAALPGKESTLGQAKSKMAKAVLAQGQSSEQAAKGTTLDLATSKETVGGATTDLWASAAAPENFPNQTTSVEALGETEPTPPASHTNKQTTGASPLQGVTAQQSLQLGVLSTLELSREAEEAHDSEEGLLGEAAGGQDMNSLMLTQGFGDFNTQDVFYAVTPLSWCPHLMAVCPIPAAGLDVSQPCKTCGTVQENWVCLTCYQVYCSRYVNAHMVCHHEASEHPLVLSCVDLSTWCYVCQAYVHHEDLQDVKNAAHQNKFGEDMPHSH
In short: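 SH-SY5Y or Neuro-2a cells cotransfected 24 h with pCAX APP695 and pRK5-EGFP-Tau P301L, then treated 24 h at 1 µM. 20 µg lysate protein immunoblotted for APP and phospho-tau Ser396/Ser404. Mean ± STD of three independent experiments; Student's t-test.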

[2] = target: T1, Protein deacetylase HDAC6 (Mus musculus); assay: Inhibition of HDAC6 binding to HSP90 in mouse Neuro-2a cells transfected with pCAX FLAG APP and pRK5-EGFP-Tau P301L plasmids at 1 uM after 24 hrs by coimmunoprecipitation analysis; assay type: cell-based
In short: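 SH-SY5Y and Neuro-2a cells cotransfected 24 h with APP695/Tau P301L plasmids, treated 24 h at 1 µM (ACY-1215 reference). 30 µg lysate immunoprecipitated overnight at 4 °C with anti-HDAC6 or anti-acetyl-lysine antibodies plus protein A/G beads, run on 8% SDS-PAGE, probed for Hsp90; Hsp70 by immunoblot. Three independent experiments.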

Mus musculus = assay: In vivo inhibition of HDAC6 in 3xTg-AD transgenic mouse brain hippocampal CA1 region assessed as downregulation of scopolamine-mediated increase in Tau phosphorylation at Ser404 residue at 50 mg/kg, po administered daily for 3 months by immunohistochemical analysis; assay type: functional, organism-based
In short: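 Female 3xTg-AD mice, standard diet to 6 months of age, then 50 mg/kg orally once daily for three months; memantine 30 mg/kg in water as comparator. Brains removed and hippocampal CA1 sections immunostained for acetyl-α-tubulin and phospho-tau Ser396 and Ser404. Mean ± STD; one-way ANOVA.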

[3] = Plasma concentration in Sprague-Dawley rat at 50 mg/kg, po after 3 hrs by HPLC-MS/MS analysis; assay type: ADME, organism-based

COc1ccc(C(=O)c2ccc3c(ccn3Cc3ccc(C(=O)NO)cc3)c2)cc1
inhibition [1]: Active
inhibition [2]: Active
inhibition (Mus musculus): Active
concentration at 3 h [3]: 7.3 ng/mL
